The values below come from ChEMBL document CHEMBL1147658, “[2-11C]isopropyl-, [1-11C]ethyl-, and [11C]methyl-labeled phenoxyphenyl acetamide derivatives as positron emission tomography ligands for the peripheral benzodiazepine receptor: radiosynthesis, uptake, and in vivo binding in brain” (J Med Chem, 2006).

The Ki is a measure of affinity in units of concentration, obtained from inhibition or displacement. As a reminder, the half-life is the time in which the quantity being followed falls by half. By logD is commonly meant the decadic logarithm of the distribution of all forms, ionised or not, between an organic phase and buffer at a given pH.

Series [1] concerns the target T1, Translocator protein (Rattus norvegicus, UniProt P16257). Kind of series: Displacement of [11C][…] from Sprague-Dawley rat brain PBR. It counts as tissue-based. In general terms: Displacement assays read how much labelled ligand stays bound in the presence of the test substance.
Series [2] concerns the target GABA-A receptor; anion channel. Put plainly: Displacement of [11C]Flumazenil from Sprague-Dawley rat brain CBR. Format: tissue-based.
Series [3] relates to Rattus norvegicus. Put plainly: Decrease in uptake in iv dosed Sprague-Dawley rat brain cerebellum after 30 mins per gram of wet tissue in presence of 1 mg/kg DAA1106. Format: ADME, organism-based. More on the design: dose 1 mg/kg, route intravenous. The settings on record: in vivo, 0.5 h. A digest of the protocol:
(§1)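 Rats given [11C]ligand 45-50 MBq iv, alone or mixed with nonradioactive DAA1106 (1 mg/kg in 10% EtOH/saline). Killed 30 min later under ether. Brains frozen, cut into 20 µm sagittal cryosections and exposed to imaging plates for 60 min. Regional radioactivity read by bioimaging analyzer; brain uptake expressed as % injected dose per gram wet tissue (n=3).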

Series [4] deals with Rhesus monkey. Put plainly: Decrease in uptake in iv dosed rhesus monkey brain occipital cortex after 90 mins in presence of 5 mg/kg […]. Format: ADME, organism-based, Macaca mulatta. Further details: dose 5 mg/kg, route intravenous. The settings on record: in vivo, 1.5 h. Put shortly:
(§2)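 One awake male rhesus monkey (about 7.5 kg) imaged by 3D dynamic PET for 90 min after [11C]ligand 70-80 MBq iv. Blocker given iv 2 min before tracer: DAA1106 1 mg/kg, or PK11195 5 mg/kg, each in 10% EtOH/saline. Time-activity curves taken from 5 mm ROI on occipital cortex, as % dose/mL.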

For series [5], the system named is Rhesus monkey. Put plainly: Decrease in uptake in iv dosed rhesus monkey brain occipital cortex after 90 mins in presence of 1 mg/kg DAA1106. Further details: dose 1 mg/kg, route intravenous. The settings on record: in vivo, 1.5 h. It counts as ADME, organism-based, Macaca mulatta. A digest of the protocol: as §2
The subject of series [6] is Rattus norvegicus. Kind of series: Uptake in iv dosed Sprague-Dawley rat brain after 30 mins per gram of wet tissue. Format: ADME, organism-based. The settings on record: in vivo, 0.5 h. Put shortly:
as §1

In series [7] the test system is Rattus norvegicus. Put plainly: Decrease in uptake in iv dosed Sprague-Dawley rat brain olfactory bulb after 30 mins per gram of wet tissue in presence of 1 mg/kg DAA1106. Format: ADME, organism-based. Further details: dose 1 mg/kg, route intravenous. The settings on record: in vivo, 0.5 h. Put shortly: as §1
The test system of series [8] is Rattus norvegicus. Put plainly: Decrease in uptake in iv dosed Sprague-Dawley rat brain striatum after 30 mins per gram of wet tissue in presence of 1 mg/kg DAA1106. Format: ADME, organism-based. More on the design: dose 1 mg/kg, route intravenous. Conditions: in vivo, 0.5 h. Put shortly: as §1
The subject of series [9] is Rattus norvegicus. Kind of series: Decrease in uptake in iv dosed Sprague-Dawley rat brain frontal cortex after 30 mins per gram of wet tissue in presence of 1 mg/kg DAA1106. More on the design: dose 1 mg/kg, route intravenous. Format: ADME, organism-based. The settings on record: in vivo, 0.5 h. Put shortly: as §1
Series [10] deals with Rattus norvegicus. Put plainly: Ratio for decrease in uptake in iv dosed Sprague-Dawley rat brain olfactory bulb to frontal cortex after 30 mins per gram of wet tissue in presence of 1 mg/kg DAA1106. It counts as ADME, organism-based. More on the design: dose 1 mg/kg, route intravenous. The settings on record: in vivo, 0.5 h. A digest of the protocol:
as §1

The test system of series [11] is Rattus norvegicus. Kind of series: Ratio for decrease in uptake in iv dosed Sprague-Dawley rat brain cerebellum to frontal cortex after 30 mins per gram of wet tissue in presence of 1 mg/kg DAA1106. It counts as ADME, organism-based. Further details: dose 1 mg/kg, route intravenous. The settings on record: in vivo, 0.5 h. A digest of the protocol:
as §1

For series [12], the system named is Rattus norvegicus. Put plainly: Ratio for decrease in uptake in iv dosed Sprague-Dawley rat brain striatum to frontal cortex after 30 mins per gram of wet tissue in presence of 1 mg/kg DAA1106. Conditions: in vivo, 0.5 h. More on the design: dose 1 mg/kg, route intravenous. It counts as ADME, organism-based. Put shortly:
as §1

Series [13] is described as follows: Plasma half life in iv dosed monkey. Conditions: rhesus monkey. It counts as ADME, organism-based, Macaca mulatta. Put shortly: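 Monkey given [11C]ligand 70-80 MBq iv. Arterial blood drawn at 1, 2, 5, 10, 20, 30 and 60 min. Plasma deproteinized with CH3CN and analysed by radio-HPLC for percentage of unchanged ligand.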
Series [14] has as its target T1, Translocator protein. Put plainly: Displacement of [11C]DAA1106 from Sprague-Dawley rat brain PBR. It counts as tissue-based.
Series [15] is described as follows: Distribution coefficient of the compound, log D. Format: physicochemical. The settings on record: octanol/water. A digest of the protocol: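 [11C]ligand (3-5 MBq) shaken with 1-octanol and 10 mM phosphate buffer pH 7.4, 5 mL each, then equilibrated 1 h at room temperature. Both phases counted by gamma counter; log D taken as the organic/aqueous concentration ratio (n=3).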

T1 sequence (P16257 whole entry, looked up): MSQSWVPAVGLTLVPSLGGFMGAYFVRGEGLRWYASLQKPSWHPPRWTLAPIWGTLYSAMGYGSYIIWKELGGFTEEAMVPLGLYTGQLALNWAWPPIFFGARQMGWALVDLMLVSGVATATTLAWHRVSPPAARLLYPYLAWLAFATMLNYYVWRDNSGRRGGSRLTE

`COc1ccc(OC)c(CN(C(C)=O)c2cc(F)ccc2Oc2ccccc2)c1`: the Ki is 0.095 nM at Translocator protein [1] and > 1000 nM in series [2].
Consider `CCC(C)N(C)C(=O)c1cc2ccccc2c(-c2ccccc2Cl)n1` (configuration not stated) [PK-11195], for which the inhibition constant (Ki) in series [2] was > 1000 nM. The Drug uptake with Rattus norvegicus [3] is 44%; with Rhesus monkey [4], 70%.
`CC(=O)N(Cc1ccccc1O[11CH3])c1ccc(Cl)cc1Oc1ccccc1`: the Drug uptake in the series on Rhesus monkey [5] turned out to be 60%; in the series with Rattus norvegicus [6], 0.32%; in the series on Rattus norvegicus [7], 37%; with Rattus norvegicus [8], 63%; in the series with Rattus norvegicus [9], 63%. Besides, the Ratio in the series on Rattus norvegicus [10] was found to be 2.3; in the series on Rattus norvegicus [11], 1; with Rattus norvegicus [12], 1. In series [13], this compound came in with a half-life of 21 min.
On to `CC(=O)N(Cc1ccccc1O[11CH](C)C)c1ccc(Cl)cc1Oc1ccccc1`, for which the Drug uptake is 0.17% in the series on Rattus norvegicus [6], 43% in the series with Rattus norvegicus [7], 63% in the series on Rattus norvegicus [8] and 63% with Rattus norvegicus [9]. In addition, the Ratio turned out to be 1.5 in the series on Rattus norvegicus [10], 1 in the series with Rattus norvegicus [11] and 1 with Rattus norvegicus [12]. In series [13], this compound gave a half-life of 13 min.
As for `COc1ccccc1CN(C(C)=O)c1ccc(Cl)cc1Oc1ccccc1`, the results for the inhibitory constant (Ki) (on Translocator protein [1]; on Translocator protein [14]; in series [2]) were 0.074 nM, 0.31 nM and > 1000 nM, respectively. In series [15], this compound showed a logD of 3.74.
In the case of `CCOc1ccccc1CN(C(C)=O)c1ccc(Cl)cc1Oc1ccccc1`, the Ki on Translocator protein [1] was 0.098 nM; at Translocator protein [14] it was 0.41 nM; in [2] it was > 1000 nM. Further, the logD in series [15] turned out to be 3.81.
As for `C[11CH2]Oc1ccccc1CN(C(C)=O)c1ccc(Cl)cc1Oc1ccccc1`, the Drug uptake in the series with Rattus norvegicus [6] is 0.27%; in the series with Rattus norvegicus [7], 33%; in the series with Rattus norvegicus [8] it was 63%; in the series with Rattus norvegicus [9] it was 63%. For the same compound, the Ratio in the series on Rattus norvegicus [10] was found to be 1.5; in the series on Rattus norvegicus [11] it was 1; in the series with Rattus norvegicus [12], 1. In series [13], this compound had a half-life of 20 min.
For `CC(=O)N(Cc1ccccc1OC(C)C)c1ccc(Cl)cc1Oc1ccccc1`, the figures for the Ki (on Translocator protein [1]; on Translocator protein [14]; in series [2]) were 0.19 nM, 0.68 nM and > 1000 nM, respectively. Besides, the logD in series [15] was found to be 4.02.
